Series [1] has as its target Cholinesterase (Homo sapiens, UniProt P06276). In words: Inhibition of human BChE using butyrylthiocholineiodide as substrate measured for 5 mins by Ellman's method. An outline of the steps:
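Human BChE at about 1 nM was preincubated for 5 min at 20 °C with compound and Ellman's reagent in 0.1 M phosphate buffer, pH 8.0, with 1% final DMSO. The reaction was started with butyrylthiocholine iodide and A412 read for 1 min from initial rates. Activity was corrected by an enzyme-free buffer blank. IC50 was fitted from at least seven concentrations.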
Background: Ellman's reagent forms a yellow product with free thiols.

Series [2] deals with Acetylcholinesterase (Homo sapiens, UniProt P22303). Kind of series: Inhibition of human AChE using acetylthiocholine iodide as substrate measured for 5 mins by Ellman's method. Put shortly: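 Human AChE at about 50 pM was preincubated for 5 min at 20 °C with compound (DMSO stock) and Ellman's reagent in 0.1 M phosphate buffer, pH 8.0, with 1% final DMSO. Acetylthiocholine iodide was then added and A412 followed for 1 min. Residual activity = (vi − b)/(vo − b), with b a blank lacking enzyme. IC50 used at least seven concentrations.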
Chain of Acetylcholinesterase (P22303 whole entry): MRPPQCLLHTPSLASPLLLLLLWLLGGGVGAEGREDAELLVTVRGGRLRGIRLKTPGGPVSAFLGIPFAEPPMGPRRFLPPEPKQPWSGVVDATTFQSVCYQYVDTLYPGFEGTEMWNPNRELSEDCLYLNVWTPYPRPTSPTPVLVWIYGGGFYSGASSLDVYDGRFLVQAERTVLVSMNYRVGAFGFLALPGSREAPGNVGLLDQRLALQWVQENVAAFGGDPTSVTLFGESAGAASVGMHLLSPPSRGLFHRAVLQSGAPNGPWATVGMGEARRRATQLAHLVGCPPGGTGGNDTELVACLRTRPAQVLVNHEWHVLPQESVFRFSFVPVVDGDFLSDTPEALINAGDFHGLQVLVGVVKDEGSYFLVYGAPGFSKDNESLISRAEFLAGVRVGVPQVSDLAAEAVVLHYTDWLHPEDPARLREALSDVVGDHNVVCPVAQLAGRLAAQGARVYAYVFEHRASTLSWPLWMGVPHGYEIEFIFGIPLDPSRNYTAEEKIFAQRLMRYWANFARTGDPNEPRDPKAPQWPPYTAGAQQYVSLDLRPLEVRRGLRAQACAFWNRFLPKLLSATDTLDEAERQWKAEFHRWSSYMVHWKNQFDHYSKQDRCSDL

In series [3] the test system is Mus musculus. Kind of series: Anti-amnesic activity in CD-1 mouse model of scopolamine-induced memory impairment assessed as step-through latency time to enter dark compartment in retention trail on day 2 at 10 to 30 mg/kg, ip administered 60 mins before trail by passive avoidance test. Type of series: functional, organism-based. Conditions: dose 10-30 mg/kg. An outline of the steps:
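CD-1 mice, passive avoidance: scopolamine 1 mg/kg s.c. in 0.9% saline 30 min before trial; test article suspended in 1% Tween 80, i.p. 60 min before trial (controls 1% Tween 80 i.p.). Acquisition trial: 30 s in lit compartment, gate opened, step-through latency to dark chamber recorded; retention trial 24 h later. n = 8–9.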

The test system of series [4] is Mus musculus. Kind of series: Cognitive enhancing effect in C57BL/6J mouse model of scopolamine-induced memory impairment model assessed as escape latency time at 10 to 30 mg/kg, ip administered for 7 days and 60 mins before trail by Morris water maze test relative to control. To be noted: dose 10-30 mg/kg, time 7.0 day. It counts as functional, organism-based.
The test system of series [5] is Mus musculus. Kind of series: Cognitive enhancing effect in intraperitoneally dosed C57BL/6J mouse model of scopolamine-induced memory impairment assessed as enhancement of long-term memory retrieval by measuring latency time to find former escape box location in acquisition phase measured on day 12 by Barnes maze test. It counts as functional, organism-based. Put shortly:
(§1)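 C57BL/6J mice, Barnes maze: scopolamine 1 mg/kg s.c. 30 min before first daily trial; compound in 1% Tween 80 i.p. 60 min before, daily during 4-day acquisition (four trials/day, 15-min intervals). Drug-off probe day 5 (short-term) and day 12 (long-term): escape box removed, 90 s exploration, latency to former box location and primary errors recorded. n = 7–9; one-way ANOVA, Dunnett's.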

A short description of series [6]: Neurotoxicity in mouse assessed as effect in locomotor activity at 30 mg/kg, ip measured up to 60 mins by rotarod test. Conditions: in vivo, 1 h. Type of series: toxicity, organism-based. An outline of the steps:
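Mice trained 3 consecutive days on rotarod (2 cm rod, 18 rpm); 24 h later dosed i.p. with 30 mg/kg in 1% Tween 80 or vehicle, tested after 60 min at 6, 18 and 24 rpm. Motor impairment defined as failure to stay on for 60 s; expressed as mean time on rod.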
(The rotarod test checks motor coordination on a turning rod.)

Series [7] relates to Mus musculus. In words: Cognitive enhancing effect in intraperitoneally dosed C57BL/6J mouse model of scopolamine-induced memory impairment assessed as enhancement of learning abilities and working memory by measuring escape latency time to reach target in acquisition phase measured on day 5 by Barnes maze test. Type of series: functional, organism-based. An outline of the steps:
as §1

For series [8], the system named is Mus musculus. In words: Cognitive enhancing effect in intraperitoneally dosed C57BL/6J mouse model of scopolamine-induced memory impairment assessed as enhancement of short-term memory retrieval by measuring latency time to find former escape box location in acquisition phase measured on day 5 by Barnes maze test. Type of series: functional, organism-based. An outline of the steps: as §1

Active and inactive are the calls of the source.

This note sets out measurements from ChEMBL document CHEMBL4706571, “Structure-activity relationship study of tryptophan-based butyrylcholinesterase inhibitors” (Eur J Med Chem, 2020).

Chain of Cholinesterase (P06276 whole entry): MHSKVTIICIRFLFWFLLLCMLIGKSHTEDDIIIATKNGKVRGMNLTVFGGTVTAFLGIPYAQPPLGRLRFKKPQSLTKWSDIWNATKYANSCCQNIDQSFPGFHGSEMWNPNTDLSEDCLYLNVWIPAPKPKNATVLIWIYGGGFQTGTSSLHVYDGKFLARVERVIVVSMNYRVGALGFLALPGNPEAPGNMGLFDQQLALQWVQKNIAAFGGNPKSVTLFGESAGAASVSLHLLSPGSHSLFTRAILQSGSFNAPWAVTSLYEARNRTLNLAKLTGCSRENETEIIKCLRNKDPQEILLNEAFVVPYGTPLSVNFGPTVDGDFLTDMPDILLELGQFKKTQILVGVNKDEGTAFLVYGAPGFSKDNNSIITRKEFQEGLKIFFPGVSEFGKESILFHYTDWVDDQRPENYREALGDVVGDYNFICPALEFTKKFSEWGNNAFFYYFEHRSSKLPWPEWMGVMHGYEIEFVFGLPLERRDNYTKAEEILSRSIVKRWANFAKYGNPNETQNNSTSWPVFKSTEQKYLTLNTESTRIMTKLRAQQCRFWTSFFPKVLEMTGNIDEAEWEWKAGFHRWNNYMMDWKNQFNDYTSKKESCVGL

Consider `CCCCN(CCCC)[C@@H](Cc1c[nH]c2ccccc12)C(=O)N1CCC(Cc2ccccc2)CC1`, for which the midpoint of inhibition in series [1], the IC50, lay at 76 nM.

As to `CCCCN[C@@H](Cc1c[nH]c2ccccc12)C(=O)NCCC1CCN(c2ccccc2)CC1`, in series [1], the concentration for half-maximal inhibition (IC50) (usually the concentration needed to halve the response being measured) is 5.6 nM.

Take `CCCCN[C@@H](Cc1c[nH]c2ccccc12)C(=O)NCCC1CCN(CC2CCN(C)CC2)CC1`: the concentration for half-maximal inhibition (IC50) in series [1] was 6600 nM; in series [2], 29700 nM.

With `CCCCN[C@@H](Cc1c[nH]c2ccccc12)C(=O)NCCC1CCCC(c2ccccc2)C1` (mixture of isomers), in series [1], the midpoint of inhibition, the IC50, lay at 6.6 nM.

`CCCCN[C@@H](CC(C)C)C(=O)NCCC1CCCCCC1` came in with a concentration for half-maximal inhibition (IC50) in series [1] of 36300 nM.

`CCCCN[C@@H](Cc1c[nH]c2ccccc12)C(=O)NCCC1CCCN(Cc2ccccc2)C1` (mixture of isomers): the IC50 in series [1] is 9 nM.

As to `CCCCN[C@@H](Cc1c[nH]c2ccccc12)C(=O)NCCC1CCN(Cc2ccccc2)CC1`, the IC50 was 2 nM in series [1] and 25400 nM in series [2].

With `CCCCN[C@@H](Cc1c[nH]c2ccccc12)C(=O)NCCC1CCCN(Cc2c(F)c(F)cc(F)c2F)CC1` (mixture of isomers), the concentration for half-maximal inhibition (IC50) in series [1] is 5.9 nM.

In series [1], `CCCCN[C@@H](Cc1ccccc1)C(=O)NCCC1CCCCCC1` had an IC50 of 609 nM.

Consider `CCCCN[C@@H](Cc1c[nH]c2ccccc12)C(=O)NCCC1CCN(CCc2ccccc2)CC1`, for which, in series [1], the IC50 amounted to 3.8 nM.

Turning to `CCCCN[C@@H](Cc1c[nH]c2ccccc12)C(=O)N1CCCC1c1ccccc1` (stereo partly drawn), it took 990 nM to reach half-maximal inhibition in series [1] (IC50).

With `CCCCN[C@@H](Cc1c[nH]c2ccccc12)C(=O)NCCC1CCCN(Cc2ccccc2)CC1` (mixture of isomers), the results for the IC50 in series [1] and in series [2] were 2.8 nM and 16000 nM, respectively.

Molecule `CCCCN[C@@H](Cc1c[nH]c2ccccc12)C(=O)NCCC1CCCN(Cc2ccc(OC)cc2)CC1` (mixture of isomers) came in with a half-inhibitory concentration (IC50) in series [1] of 100 nM.

On to `CCCCN[C@@H](Cc1c[nH]c2ccccc12)C(=O)NCCC1CCCCCC1`, for which, in series [1], 22 nM corresponded to half-maximal inhibition (IC50). Moreover, the outcome in series [3], in series [4], in series [7] and in series [8] was inactive. For the same molecule, the result in series [5] was Active. The Activity entry in series [6] was “Non-Toxic”.
